# Calls of active or inactive are those of the source. The calls are words filed in the database; no cut-off is given here.
# Tests used:
# Mus musculus [1] = assay: Decrease in liver weight in po dosed diet-induced obese C57BL/6 mouse after 14 days; format: functional; design: scale not given: the % may be the effect or the level left
# Outline: (§1)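 DIO mice were male C57BL/6 fed a 60%-fat (by kcal) diet from about 4 weeks of age for about 170 days. They were grouped (n = 8) to match cholesterol and body weight. Dosing was oral, once daily for 2 weeks, in 0.5% CMC/1% Lutrol F68. At kill, blood was taken by cardiac puncture for plasma TGs. The liver was removed and weighed, and hepatic TGs were measured.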
# Rattus norvegicus [2] = assay: Toxicity in Sprague-Dawley rat assessed as suppression of thyroid hormone axis measured by decrease in free 3,5,3',5'-tetraiodo-L-thyronine level at 1 mg/kg, po after 7 weeks; format: organism-based; design: dose 1 mg/kg, route oral; settings: in vivo, 1176 h
# Outline: (§2)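 Male SD rats (n = 5–6 per group; baseline group n = 8) given vehicle (0.5% CMC/1% Lutrol F68) or drug orally once daily. One group per cohort weighed and killed by decapitation without anesthesia after 1, 2, 4 and 7 weeks. Trunk-blood serum assayed for total/free T3 and T4; TSH by [125I] radioimmunoassay with magnetic separation. Pituitary TSHβ mRNA also measured.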
# Mus musculus [3] = assay: Reduction in blood glucose level in po dosed diet-induced obese C57BL/6 mouse; format: functional, organism-based
# Outline: (§3)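 Male C57BL/6 mice, about 4 weeks old, fed a high-fat diet (60% kcal fat) for about 170 days. Assigned to groups (n = 8) matched for cholesterol and body weight. Dosed orally once daily in 0.5% CMC/1% Lutrol F68 for 2 weeks. Baseline blood taken by tail nick. At end, cardiac-puncture blood used for cholesterol, TGs, glucose and thyroid hormones; liver weighed and hepatic TGs measured.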
# Mus musculus [4] = assay: Effect on hepatic LDLR mRNA level in wild-type C57BL/6 mouse at 0.5 mg/kg/day once daily for 7 days; format: functional
# Mus musculus [5] = assay: Decrease in body weight in diet-induced obese C57BL/6 mouse at 0.03 mg/kg, po; format: functional; design: scale not given: the % may be the effect or the level left
# Rattus norvegicus [6] = assay: Toxicity in Sprague-Dawley rat assessed as suppression of thyroid hormone axis measured by decrease in total 3,5,3',5'-tetraiodo-L-thyronine level at 1 mg/kg, po after 7 weeks; format: organism-based; design: dose 1 mg/kg, route oral; settings: in vivo, 1176 h
# Rattus norvegicus [7] = assay: Toxicity in Sprague-Dawley rat assessed as suppression of thyroid hormone axis measured by decrease in free 3,5,3',5'-triiodo-L-thyronine level at 1 mg/kg, po after 7 weeks; format: organism-based; design: dose 1 mg/kg, route oral; settings: in vivo, 1176 h; outline: as §2
# Mus musculus [8] = assay: Reduction in plasma cholesterol level in po dosed diet-induced obese C57BL/6 mouse after 2 weeks; format: functional; design: scale not given: the % may be the effect or the level left; outline: as §3
# Rattus norvegicus [9] = assay: Toxicity in Sprague-Dawley rat assessed as suppression of thyroid hormone axis measured by decrease in TSH-beta mRNA level at 0.1 mg/kg, po after 7 weeks; format: organism-based; design: dose 0.1 mg/kg, route oral; settings: in vivo, 1176 h; outline: as §2
# Mus musculus [10] = assay: Reduction in total 3,5,3',5'-tetraiodo-L-thyronine level in po dosed diet-induced obese C57BL/6 mouse; format: functional, organism-based; outline: as §3
# Rattus norvegicus [11] = assay: Toxic cardiac effect in Sprague-Dawley rat assessed as increase in heart rate at 1 mg/kg/day, po; format: toxicity, organism-based; design: route oral; settings: in vivo
# Outline: (§4)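 Male SD rats (n = 6 per group) dosed daily by oral gavage for 7 days; vehicle group included. On day 7, rats anesthetized with isoflurane; catheter-tip transducer inserted into left ventricle via right carotid artery. LV pressure, LV dP/dt and heart rate (lead I ECG) recorded digitally. Systolic/diastolic aortic pressure taken by retracting catheter into proximal aorta.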
# Rattus norvegicus [12] = assay: Toxicity in Sprague-Dawley rat assessed as suppression of thyroid hormone axis measured by decrease in free 3,5,3',5'-triiodo-L-thyronine level at 0.1 mg/kg, po after 7 weeks; format: organism-based; design: dose 0.1 mg/kg, route oral; settings: in vivo, 1176 h; outline: as §2
# Rattus norvegicus [13] = assay: Toxic cardiac effect on Sprague-Dawley rat assessed as decrease in body weight gain at 1 mg/kg/day, po; format: toxicity, organism-based; design: route oral; scale not given: the % may be the effect or the level left; settings: in vivo
# Rattus norvegicus [14] = assay: Toxicity in Sprague-Dawley rat assessed as suppression of thyroid hormone axis measured by decrease in total 3,5,3',5'-tetraiodo-L-thyronine level at 0.1 mg/kg, po after 7 weeks; format: organism-based; design: dose 0.1 mg/kg, route oral; settings: in vivo, 1176 h
# Mus musculus [15] = assay: Increase in heart weight in po dosed diet-induced obese C57BL/6 mouse; format: functional, organism-based
# Rattus norvegicus [16] = assay: Toxic cardiac effect on Sprague-Dawley rat assessed as increase in heart rate at >= 1 mg/kg/day, po for 7 days; format: toxicity, organism-based; design: route oral; settings: in vivo, 168 h; outline: as §4
# Rattus norvegicus [17] = species on record: Rattus norvegicus; assay: Reduction in plasma cholesterol level in cholesterol fed Sprague-Dawley rat; format: functional
# Rattus norvegicus [18] = assay: Effect on malic enzyme mRNA expression in po dosed Sprague-Dawley rat liver; format: functional, organism-based; settings: TDE = time-dependent effect
# Outline: (§5)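 Killed 3, 8 and 24 h post-dose under 2.5% isoflurane. Pituitary and thyroid snap-frozen; liver, heart, soleus, spleen and kidney freeze-clamped. mRNA by quantitative real-time PCR, expressed as fold-change vs vehicle.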
# Rattus norvegicus [19] = assay: Effect on SREBP-1c mRNA expression in po dosed Sprague-Dawley rat liver; format: functional, organism-based; settings: TDE = time-dependent effect
# Rattus norvegicus [20] = assay: Toxic cardiac effect in Sprague-Dawley rat assessed as increase in first derivative of left ventricular pressure at 1 mg/kg/day, po; format: toxicity, organism-based, Heart left ventricle; design: route oral; settings: in vivo; outline: as §4
# Mus musculus [21] = assay: Decrease in cholesterol level in LDLR deficient C57BL/6 mouse at 0.5 mg/kg/day once daily for 7 days; format: functional, organism-based
# Mus musculus [22] = assay: Decrease in liver triglyceride level in po dosed diet-induced obese C57BL/6 mouse after 14 days; format: functional; design: scale not given: the % may be the effect or the level left; outline: as §1
# Rattus norvegicus [23] = assay: Toxicity in Sprague-Dawley rat assessed as suppression of thyroid hormone axis measured by decrease in serum TSH level at 1 mg/kg, po after 7 weeks; format: organism-based; design: dose 1 mg/kg, route oral; settings: in vivo, 1176 h; outline: as §2
# Rattus norvegicus [24] = assay: Toxicity in Sprague-Dawley rat assessed as suppression of thyroid hormone axis measured by decrease in TSH-beta mRNA level at 1 mg/kg, po after 7 weeks; format: organism-based; design: dose 1 mg/kg, route oral; settings: in vivo, 1176 h; outline: as §2
# Rattus norvegicus [25] = assay: Toxicity in Sprague-Dawley rat assessed as suppression of thyroid hormone axis measured by decrease in total […]-L-thyronine level at 0.1 mg/kg, po after 7 weeks; format: organism-based; design: dose 0.1 mg/kg, route oral; settings: in vivo, 1176 h
# Rattus norvegicus [26] = assay: Toxic cardiac effect on Sprague-Dawley rat assessed as increase in first derivative of left ventricular pressure at >= 1 mg/kg/day, po for 7 days; format: toxicity, organism-based, Heart left ventricle; design: route oral; settings: in vivo, 168 h; outline: as §4
# Mus musculus [27] = assay: Decrease in cholesterol level in wild-type C57BL/6 mouse at 5 mg/kg/day once daily for 7 days; format: functional, organism-based
# Mus musculus [28] = assay: Reduction in total […]-L-thyronine level in po dosed diet-induced obese C57BL/6 mouse; format: functional, organism-based; outline: as §3
# Mus musculus [29] = assay: Decrease in cholesterol level in LDLR deficient C57BL/6 mouse at 5 mg/kg/day once daily for 7 days; format: functional, organism-based
# Rattus norvegicus [30] = assay: Toxicity in Sprague-Dawley rat assessed as suppression of thyroid hormone axis measured by decrease in serum TSH level at 0.1 mg/kg, po after 7 weeks; format: organism-based; design: dose 0.1 mg/kg, route oral; settings: in vivo, 1176 h; outline: as §2
# Mus musculus [31] = assay: Effect on hepatic LDLR mRNA level in LDLR deficient C57BL/6 mouse at 0.5 mg/kg/day once daily for 7 days; format: functional
# Rattus norvegicus [32] = assay: Toxic cardiac effect on Sprague-Dawley rat assessed as increase in systolic aortic pressure at >= 1 mg/kg/day, po for 7 days; format: toxicity, organism-based; design: route oral; settings: in vivo, 168 h; outline: as §4
# Rattus norvegicus [33] = assay: Effect on type 1 iodothyronine deiodinase mRNA expression in po dosed Sprague-Dawley rat liver; format: functional, organism-based; settings: TDE = time-dependent effect; outline: as §5
# Mus musculus [34] = assay: Decrease in cholesterol level in wild-type C57BL/6 mouse at 0.5 mg/kg/day once daily for 7 days; format: functional, organism-based
# Rattus norvegicus [35] = assay: Toxicity in Sprague-Dawley rat assessed as suppression of thyroid hormone axis measured by assessed as decrease in total […]-L-thyronine level at 1 mg/kg, po after 7 weeks; format: organism-based; design: dose 1 mg/kg, route oral; settings: in vivo, 1176 h; outline: as §2
# Rattus norvegicus [36] = assay: Toxicity in Sprague-Dawley rat assessed as suppression of thyroid hormone axis measured by decrease in free 3,5,3',5'-tetraiodo-L-thyronine level at 0.1 mg/kg, po after 7 weeks; format: organism-based; design: dose 0.1 mg/kg, route oral; settings: in vivo, 1176 h; outline: as §2
# Rattus norvegicus [37] = assay: Toxic cardiac effect in Sprague-Dawley rat assessed as increase in heart weight at 1 mg/kg/day, po; format: toxicity, organism-based; design: route oral; settings: in vivo
# Rattus norvegicus [38] = assay: Effect on LDLR mRNA expression in po dosed Sprague-Dawley rat liver; format: functional, organism-based; settings: TDE = time-dependent effect
smiles,measurement,setting,value
CC(C)c1cc(Oc2c(Cl)cc(CC(=O)O)cc2Cl)ccc1O,Activity,Mus musculus [1],33%
same,Activity,Rattus norvegicus [2],Active
same,Activity,Mus musculus [3],Active
same,Activity,Mus musculus [4],-55.8%
same,Activity,Mus musculus [5],3%
same,Activity,Rattus norvegicus [6],Active
same,Activity,Rattus norvegicus [7],Active
same,Activity,Mus musculus [8],67%
same,Activity,Rattus norvegicus [9],Active
same,Activity,Mus musculus [10],Active
same,Activity,Rattus norvegicus [11],Active
same,Activity,Rattus norvegicus [12],Active
same,Activity,Rattus norvegicus [13],61%
same,Activity,Rattus norvegicus [14],Active
same,Activity,Mus musculus [15],Active
same,Activity,Rattus norvegicus [16],Active
same,ED50,Rattus norvegicus [17],0.05 mg/kg
same,Activity,Rattus norvegicus [18],tde
same,Activity,Rattus norvegicus [19],tde
same,Activity,Rattus norvegicus [20],Active
same,Activity,Mus musculus [21],inactive
same,Activity,Mus musculus [22],33%
same,Activity,Rattus norvegicus [23],Active
same,Activity,Rattus norvegicus [24],Active
same,Activity,Rattus norvegicus [25],Active
same,Activity,Rattus norvegicus [26],Active
same,Activity,Mus musculus [27],Active
same,Activity,Mus musculus [28],Active
same,Activity,Mus musculus [29],inactive
same,Activity,Rattus norvegicus [30],Active
same,Activity,Mus musculus [31],-10.6%
same,Activity,Rattus norvegicus [32],Active
same,Activity,Rattus norvegicus [33],tde
same,Activity,Mus musculus [34],Active
same,Activity,Rattus norvegicus [35],Active
same,Activity,Rattus norvegicus [36],Active
same,Activity,Rattus norvegicus [37],Active
same,Activity,Rattus norvegicus [38],tde

# — ChEMBL document CHEMBL1156517, “Targeting thyroid hormone receptor-beta agonists to the liver reduces cholesterol and triglycerides and improves the therapeutic index” (Proc Natl Acad Sci U S A, 2007)
